Where a SMILES comes first, the peptide text is derived from it. [ ]: non-standard residue; d: D form. The star is where a group is joined. X1 = OC[C@H]1O[C@@H](n2cc(C*)nn2)[C@H](O)[C@@H](O)[C@H]1O; Dmt = Cc1cc(O)cc(C)c1C[C@H](N)C(=O)O
What was measured:
Mus musculus [1] = test: Antinociceptive activity in C57Bl6 mouse assessed as tail flick latency at 0.5 mg/kg, iv by tail-flick assay; type: functional, organism-based; parameters: dose 0.5 mg/kg; settings: TDE = time-dependent effect
Procedure, shortened: (§1)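 C57Bl6 mice (23–25 g) were dosed intravenously at 0.5 mg/kg. Spinal antinociception was measured by tail-flick latency and expressed as %MPE. The response was tracked over time up to 180 min post-dose to find the time of peak effect.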

Mus musculus [2] = test: Antinociceptive activity in C57Bl6 mouse assessed as time of peak effect of tail flick latency at 0.5 mg/kg, iv by tail-flick assay; type: functional; procedure, shortened: as §1
Mus musculus [3] = test: Antinociceptive activity in iv dosed C57Bl6 mouse after 5 to 180 mins by hot plate test; type: functional
Procedure, shortened: (§2)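 Intravenous dosing in C57Bl6 mice (23–25 g), with antinociception monitored up to 180 min by hot plate (supraspinal) or tail-flick (spinal) and expressed as %MPE. ED50 in mg/kg came from standard nonlinear regression of the log dose–response curve.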

[4] = target: Delta-type opioid receptor (Rattus norvegicus, UniProt P33533); test: Displacement of [3H]DSLET from delta opioid receptor in rat brain membranes; type: cell membranes, Membrane
Procedure, shortened: (§3)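 Binding used rat brain membrane preparations, with MOR labelled by [3H]DAMGO and DOR by [3H]DSLET and read as displacement. Functional MOR activity was measured in isolated guinea pig ileum and DOR activity in isolated mouse vas deferens. Values are means of 3–4 experiments.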

Mus musculus [5] = test: Antinociceptive activity in C57Bl6 mouse assessed as maximum possible effect at 0.5 mg/kg, iv after 180 mins by hot plate test; type: functional
Procedure, shortened: (§4)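 C57Bl6 mice (23–25 g body weight) received a single intravenous dose of 0.5 mg/kg. Supraspinal antinociception was measured by hot plate and expressed as %MPE. Readings were followed over time up to 180 min after dosing to give the time course and the time of peak effect.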

Mu-type opioid receptor [6] = target: Mu-type opioid receptor (Cavia porcellus, UniProt P97266); test: Agonist activity at mu opioid receptor in guinea pig ileum; type: tissue-based; procedure, shortened: as §3
Mus musculus [7] = test: Antinociceptive activity in iv dosed C57Bl6 mouse assessed as tail flick latency after 5 to 180 mins by tail-flick assay; type: functional; procedure, shortened: as §2
Mu-type opioid receptor [8] = target: Mu-type opioid receptor (Rattus norvegicus, UniProt P33535); test: Displacement of [3H]DAMGO from mu opioid receptor in rat brain membranes; type: cell membranes, Membrane; procedure, shortened: as §3
[9] = target: Delta-type opioid receptor (Mus musculus, UniProt P32300); test: Agonist activity at delta opioid receptor in mouse vas deferens; procedure, shortened: as §3
Plasma = test: Drug degradation in human plasma up to 20 hrs; type: ADME, cell-free
Mus musculus [10] = test: Antinociceptive activity in C57Bl6 mouse at 0.5 mg/kg, iv by hot plate test; type: functional, organism-based; parameters: dose 0.5 mg/kg; settings: TDE = time-dependent effect; procedure, shortened: as §4
Mus musculus [11] = test: Antinociceptive activity in C57Bl6 mouse assessed as maximum possible effect of tail flick latency at 0.5 mg/kg, iv after 180 mins by tail-flick assay; type: functional; procedure, shortened: as §1
Mus musculus [12] = test: Antinociceptive activity in C57Bl6 mouse assessed as time of peak effect at 0.5 mg/kg, iv by hot plate test; type: functional; procedure, shortened: as §4
[13] = Half life in rat brain homogenates; type: ADME, tissue-based; settings: brain homogenate
[14] = Half life in human plasma; type: ADME, cell-free

Sequence of Delta-type opioid receptor (Rattus norvegicus, UniProt P33533) (P33533 whole entry): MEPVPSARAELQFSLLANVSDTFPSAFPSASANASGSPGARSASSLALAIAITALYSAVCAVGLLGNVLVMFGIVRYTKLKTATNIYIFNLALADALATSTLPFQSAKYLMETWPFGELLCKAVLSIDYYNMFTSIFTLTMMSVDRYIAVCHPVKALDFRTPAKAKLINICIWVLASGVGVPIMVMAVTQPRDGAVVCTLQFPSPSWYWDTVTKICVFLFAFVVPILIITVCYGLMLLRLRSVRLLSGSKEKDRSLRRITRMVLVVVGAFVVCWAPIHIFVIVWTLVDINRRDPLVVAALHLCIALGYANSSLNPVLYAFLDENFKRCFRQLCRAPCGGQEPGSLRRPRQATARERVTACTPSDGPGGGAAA
Sequence of Delta-type opioid receptor (Mus musculus, UniProt P32300) (P32300 whole entry): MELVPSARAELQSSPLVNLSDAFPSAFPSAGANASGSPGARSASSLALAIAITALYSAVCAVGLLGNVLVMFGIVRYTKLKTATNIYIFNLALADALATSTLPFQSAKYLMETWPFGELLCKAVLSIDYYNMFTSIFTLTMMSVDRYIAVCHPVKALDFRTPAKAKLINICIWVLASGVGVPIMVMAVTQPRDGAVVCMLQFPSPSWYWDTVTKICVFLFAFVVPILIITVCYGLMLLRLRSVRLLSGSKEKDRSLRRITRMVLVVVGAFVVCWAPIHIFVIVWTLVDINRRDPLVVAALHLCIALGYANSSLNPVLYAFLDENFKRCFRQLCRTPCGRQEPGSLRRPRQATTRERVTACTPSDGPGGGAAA
Sequence of Mu-type opioid receptor (Cavia porcellus, UniProt P97266) (P97266 whole entry): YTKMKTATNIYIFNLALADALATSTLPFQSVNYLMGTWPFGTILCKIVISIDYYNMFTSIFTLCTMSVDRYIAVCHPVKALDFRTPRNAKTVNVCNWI
Sequence of Mu-type opioid receptor (Rattus norvegicus, UniProt P33535) (P33535 whole entry): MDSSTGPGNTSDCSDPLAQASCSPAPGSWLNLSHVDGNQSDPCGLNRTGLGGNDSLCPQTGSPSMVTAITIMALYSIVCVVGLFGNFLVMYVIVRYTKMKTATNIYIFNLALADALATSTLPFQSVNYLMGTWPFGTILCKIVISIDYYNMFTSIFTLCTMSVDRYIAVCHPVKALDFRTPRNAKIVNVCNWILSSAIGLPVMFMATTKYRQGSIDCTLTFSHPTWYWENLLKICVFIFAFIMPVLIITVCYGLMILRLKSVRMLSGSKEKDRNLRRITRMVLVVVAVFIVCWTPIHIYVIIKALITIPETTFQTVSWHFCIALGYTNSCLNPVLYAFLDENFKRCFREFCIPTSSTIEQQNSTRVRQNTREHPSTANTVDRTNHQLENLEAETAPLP

Cc1cc(O)cc(C)c1C[C@H](N)C(=O)N[C@H](CCCNC(=N)N)C(=O)N[C@@H](Cc1ccccc1)C(=O)N[C@@H](Cc1cn([C@@H]2O[C@H](CO)[C@@H](O)[C@H](O)[C@H]2O)nn1)C(N)=O
Activity (Mus musculus [1]): tde | Time (Mus musculus [2]): 60 min | Activity (Mus musculus [3]): Dose-dependent effect | ED50 (Mus musculus [3]): 0.31 mg/kg | Ki [4]: 11.9 nM | MPE (Mus musculus [5]): 40% | IC50 (Mu-type opioid receptor [6]): 1.46 nM | Activity (Mus musculus [7]): Dose-dependent effect | ED50 (Mus musculus [7]): 0.34 mg/kg | Ki (Mu-type opioid receptor [8]): 0.203 nM | IC50 [9]: 2.75 nM | Stability (Plasma): Stable | Activity (Mus musculus [10]): tde | MPE (Mus musculus [11]): 40%

Cc1cc(O)cc(C)c1C[C@H](N)C(=O)N[C@H](CCCNC(=N)N)C(=O)N[C@@H](Cc1ccccc1)C(=O)N[C@@H](Cc1cn([C@@H]2O[C@H](CO)[C@H](O)[C@H](O)[C@H]2O)nn1)C(N)=O
Time (Mus musculus [12]): 60 min | Activity (Mus musculus [1]): tde | Time (Mus musculus [2]): 60 min | Activity (Mus musculus [3]): Dose-dependent effect | ED50 (Mus musculus [3]): 0.4 mg/kg | Ki [4]: 15.6 nM | MPE (Mus musculus [5]): 40% | IC50 (Mu-type opioid receptor [6]): 0.66 nM | Activity (Mus musculus [7]): Dose-dependent effect | ED50 (Mus musculus [7]): 0.27 mg/kg | Ki (Mu-type opioid receptor [8]): 0.222 nM | IC50 [9]: 1.98 nM | Stability (Plasma): Stable | Activity (Mus musculus [10]): tde | MPE (Mus musculus [11]): 40%

Cc1cc(O)cc(C)c1C[C@H](N)C(=O)N[C@H](CCCNC(=N)N)C(=O)N[C@@H](Cc1ccccc1)C(=O)N[C@@H](COCc1cn([C@@H]2O[C@H](CO)[C@H](O)[C@H](O)[C@H]2O)nn1)C(N)=O (H-[Dmt][dR]FS(X1)-NH2)
Ki [4]: 6.36 nM | IC50 (Mu-type opioid receptor [6]): 0.35 nM | Ki (Mu-type opioid receptor [8]): 0.112 nM | IC50 [9]: 4.9 nM

N=C(N)NCCC[C@@H](NC(=O)[C@@H](N)Cc1ccc(OCc2cn([C@@H]3O[C@H](CO)[C@H](O)[C@H](O)[C@H]3O)nn2)cc1)C(=O)N[C@@H](Cc1ccccc1)C(=O)N[C@@H](CCCCN)C(N)=O
Ki [4]: > 5000 nM | IC50 (Mu-type opioid receptor [6]): 1180 nM | Ki (Mu-type opioid receptor [8]): 38.4 nM | IC50 [9]: 1990 nM

Cc1cc(O)cc(C)c1C[C@H](N)C(=O)N[C@H](CCCNC(=N)N)C(=O)N[C@@H](Cc1ccccc1)C(=O)N[C@@H](CCCCN)C(N)=O
Activity (Mus musculus [1]): tde | Time (Mus musculus [2]): 60 min | Activity (Mus musculus [3]): Dose-dependent effect | ED50 (Mus musculus [3]): 0.25 mg/kg | MPE (Mus musculus [5]): 40% | Activity (Mus musculus [7]): Dose-dependent effect | ED50 (Mus musculus [7]): 0.17 mg/kg | Activity (Mus musculus [10]): tde | MPE (Mus musculus [11]): 40%

NCCCC[C@H](NC(=O)[C@H](Cc1ccccc1)NC(=O)[C@@H](CCCN=C(N)N)NC(=O)[C@@H](N)Cc1ccc(O)cc1)C(N)=O
IC50 (Mu-type opioid receptor [6]): 254 nM

Cc1cc(O)cc(C)c1C[C@H](N)C(=O)N1CCC[C@H]1C(=O)N[C@@H](Cc1ccccc1)C(=O)N[C@@H](Cc1ccccc1)C(N)=O
half-life [13]: 39.5 min | half-life [14]: 53 min

Cc1cc(O)cc(C)c1C[C@H](N)C(=O)N[C@H](CCCNC(=N)N)C(=O)N[C@@H](Cc1ccccc1)C(=O)N[C@@H](Cc1ccc(OCc2cn([C@@H]3O[C@H](CO)[C@H](O)[C@H](O)[C@H]3O)nn2)cc1)C(N)=O (H-[Dmt][dR]FY(X1)-NH2)
Ki [4]: 22.2 nM | IC50 (Mu-type opioid receptor [6]): 2.3 nM | Ki (Mu-type opioid receptor [8]): 0.286 nM | IC50 [9]: 6 nM
